KCNQ1 inh = human KCNQ1 channel inhibition; CHO-K1 KCNQ1, FluxOR thallium flux fluorescence; stronger effect = higher value; B-score at 10 µM; 1.3% of 310,000 active; AID 2642;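 active means compounds whose thallium flux B-score, printed positive for inhibition, exceeds three library SD while starting fluorescence stays within three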;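 further: channel opened by potassium depolarization with thallium stimulus after 20 min compound exposure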
KCNQ1 act = potentiates or activates the human KCNQ1 potassium channel | 0.35% of 310,000 active | CHO-K1 KCNQ1, thallium flux FluxOR fluorescence; stronger effect = higher value | P51787 | AID 2648 | B-score at 10 µM;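 active means fluorescence ratio B-score, a plate-corrected score, at least three library SD, with initial intensity B-score within 5 SD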
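assay system = CHO-K1 cells stably expressing KCNQ1 | medium = assay buffer, equal DMSO in all wells | timing = 37 °C overnight plating, 90-min dark dye load, 20-min compound pretreatment | measured by = kinetic FluxOR thallium fluorescence, 10-s 1-Hz baseline, 110-s post-stimulus read | measure = fluorescence change relative to baseline, converted to B score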
KCNK3 block = human KCNK3 channel inhibition, primary screen. B-score at 10 µM. 0.84% of 340,000 active. CHO-KCNK3 thallium flux, FluxOR fluorescence; stronger effect = lower value;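 active means B-score under library mean minus 4 SD, starting fluorescence ratio at most library mean plus 5 SD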;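 further: more negative B-score means stronger inhibition of thallium flux through KCNK3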
hERG protect = hERG (human) protection from proarrhythmic block; Q12809; CHO-hERG, FluxOR thallium flux, dofetilide IC70 present; activation (rescue from dofetilide block), less the hit threshold, % at 10 µM; 0.51% of 310,000 active; AID 1511;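 active means activation above the mean of controls blocked by dofetilide plus 5 SD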;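 further: thallium influx through hERG after potassium depolarization seen as dye fluorescence rise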
Kir21 block = blocks the mouse Kir2.1 inward-rectifier potassium channel; P35561; HEK293-Kir2.1, FluxOR thallium flux fluorescence; stronger effect = lower value; B-score at 10 µM; 0.85% of 310,000 active; AID 1672;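 active means fluorescence ratio B-score at or below minus 3 SD of library scores, with starting-brightness B-score within 2 SD, cut at about -4.2 in these data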;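 further: channel flux triggered by added potassium and thallium sulfate stimulus; B-score of peak minus minimum fluorescence over baseline after thallium stimulus; more negative B-score means stronger Kir2.1 block with less thallium influx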
KCNK9 inh = human KCNK9 channel inhibition; Q9NPC2; HEK293 KCNK9, FluxOR thallium flux fluorescence; stronger effect = lower value; B-score at 10 µM; 1.2% of 310,000 active; AID 488922;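 active means ratio B-score over 3 SD below the library mean, with starting fluorescence within 5 SD of its mean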;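 further: negative B-score means less thallium flux so channel inhibition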
KCNK9 inh conf = human KCNK9 inhibitor confirmation; 43% of 4,900 active; HEK293 KCNK9 cells, FluxOR thallium flux fluorescence; inhibition, % at 10 µM; shares compounds with KCNK9 inh;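 active means thallium signal inhibited by more than 5 SD of the compound-free buffer control wells, on both duplicate plates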;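 further: 0% = assay buffer control wells without compound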
Kir21 sel = mouse Kir2.1 off-target activity of KCNK9 modulators. shares compounds with KCNK9 inh. Kir2.1 cells, FluxOR thallium flux fluorescence. inhibition, % at 10 µM. 4% of 4,900 active;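 active means thallium signal drop more than 5 SD beyond the mean of the no-compound control wells, seen in both duplicate plates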;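 further: signal is fluorescence rise after thallium addition divided by baseline fluorescence; plate controls were assay buffer only for no effect and full block by chlorpromazine control for full effect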
KCNK9 uninduced = non-induced cell nonspecific activity of KCNK9 modulators | shares compounds with KCNK9 inh | non-induced KCNK9-HEK293, FluxOR thallium flux | inhibition, % at 10 µM | 40% of 4,900 active | AID 492997;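 active means thallium signal drop beyond 5 SD of the untreated control mean, on both duplicate plates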;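 further: plate controls were buffer only IC0 wells for no effect and SID17386958 at its maximal inhibitory level for full effect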
An asterisk follows results filed as active; i = inactive; nt = not tested or not shown. Hits are enriched below; roughly 3.7% of the tested compounds scored in any of these assays.

SMILES | KCNQ1 inh | KCNQ1 act | KCNK3 block | hERG protect | Kir21 block | KCNK9 inh | KCNK9 inh conf | Kir21 sel | KCNK9 uninduced
Cc1nc(C(=O)N2CCCC(N3CCN(c4ccccc4C)CC3)C2)cs1 (stereo not drawn) | i | i | i | -10.0 | 0.41 | i | i | i | i
COc1ccc(C(=O)NCc2ccc(N3CCN(C(=O)OC(C)(C)C)CC3)cc2)cc1 | i | i | i | 1.4 | 1.25 | i | i | i | i
Cc1nnc(C)c2c(C)n(-c3ccccc3)c(C)c12 | i | i | i | -12.3 | 1.14 | i | nt | nt | nt
Cc1ccccc1NC(=O)c1ccc(Cn2cc([N+](=O)[O-])cn2)o1 | i | i | i | -2.7 | -0.27 | i | nt | nt | nt
O=C(C1=C[C@H](c2ccc(Br)cc2)C[C@H](OCCCCO)O1)N1CCN(Cc2ccccc2)CC1 | i | i | i | -6.1 | -0.58 | i | i | i | i
Cc1ccc(C(=O)N2CCN(Cc3ccc4c(c3)OCO4)CC2)cc1C | i | i | i | -5.4 | 0.46 | i | nt | nt | nt
Cc1cccc([N+](=O)[O-])c1NC(=O)CN(Cc1ccccc1)Cc1ccccc1 | i | i | i | -6.4 | -0.17 | -8.76* | 30.0%* | i | 37.0%*
COc1cccc(CN2CCN(Cc3cc(OC)c(OC)cc3[N+](=O)[O-])CC2)c1 | i | i | i | -5.3 | -1.22 | i | i | i | i
Clc1ccc(SCCOCCN2CCCCCC2)cc1 | i | i | i | -5.4 | -0.74 | i | nt | nt | nt
Cc1onc(-c2ccccc2)c1C(=O)Nc1nc(-c2cc(F)ccc2F)cs1 | i | i | i | -19.0 | -0.85 | i | nt | nt | nt
CN(Cc1nc2ccccc2c(=O)[nH]1)Cc1nc2ccsc2c(=O)[nH]1 | i | i | i | -11.1 | -0.03 | i | nt | nt | nt
O=C1Nc2ccc(C(=O)O)c(O)c2C1=O | nt | nt | i | nt | nt | nt | nt | nt | nt
Cc1cc(C)nc(NCCCc2ccccc2)n1 | i | i | i | -3.0 | -0.4 | i | nt | nt | nt
CSCc1ccc(C(=O)N2CCCC(Nc3ccc4c(c3)OCCO4)C2)o1 (stereo not drawn) | i | i | i | -8.1 | 0.76 | i | i | i | i
COc1ccc(C2CC(c3cccs3)=NN2c2ccc(C=O)cc2)cc1 (stereo not drawn) | i | i | nt | -9.2 | -5.43 | i | nt | nt | nt
O=C(CNC(=O)c1ccc(Cl)cc1Cl)OC1CCCCC1=O (stereo not drawn) | nt | nt | i | nt | nt | nt | nt | nt | nt
COc1ccc(-c2cc(C)nc3c(-c4ccccc4)cnn23)cc1 | i | i | i | -19.7 | -1.05 | -9.51* | 57.5%* | i | 51.0%*
Cc1cccc(C(=O)N2CCCC(N3CCN(c4cccc(Cl)c4)CC3)C2)n1 (stereo not drawn) | i | i | i | -9.7 | -2.16 | i | i | i | i
Cc1ccc(-c2nc3cnccn3c2Nc2ccc3c(c2)OCO3)cc1 | i | i | i | -6.7 | -2.41 | -8.57* | 44.5%* | i | i
Cc1ccc(C2/C(=C(/O)c3ccc4c(c3)CC(C)O4)C(=O)C(=O)N2CCCn2ccnc2)cc1 (stereo not drawn) | i | i | i | -6.6 | 1.05 | i | nt | nt | nt
Cc1cc2ccccc2n1CCNC(=O)c1ccccc1 | i | i | i | -12.2 | -0.44 | -9.62* | 36.5%* | i | 25.0%*
CC(NS(=O)(=O)c1ccc2c(c1)c(=O)n(C)c(=O)n2C)C(=O)NC1CCCCC1 (stereo not drawn) | i | i | i | -8.1 | 0.03 | i | nt | nt | nt
CNC[C@H](CC1CCCCC1)NC[C@H](Cc1ccccc1)NCCC12CC3CC(CC(C3)C1)C2 | i | i | i | -2.8 | -8.21* | -10.2* | 61.5%* | 79.5%* | 26.0%*
Fc1ccc(/C=C/c2nnc(-c3cccs3)o2)cc1 | i | i | i | -3.5 | -0.03 | -8.68* | 33.0%* | i | i
CCN(Cc1ccccc1)C(=O)COc1cc(=O)n(CC)c2ccccc12 | i | i | i | -8.4 | 1.01 | i | i | i | i
SMILES | KCNQ1 inh | KCNQ1 act | KCNK3 block | hERG protect | Kir21 block | KCNK9 inh | KCNK9 inh conf | Kir21 sel | KCNK9 uninduced
Cc1ccc(N(Cc2cc3cccc(C)c3[nH]c2=O)S(=O)(=O)c2ccccc2)c(C)c1 | i | i | i | -12.6 | 0.34 | i | i | i | i
COc1ccc(NC(=O)Cc2nnc(SCC(=O)Nc3ccccc3)n2C)cc1 | i | i | i | -2.2 | 0.68 | i | nt | nt | nt
CC1=NNC(=O)/C1=C\c1cn(-c2ccccc2)nc1-c1ccc(Cl)cc1 | i | i | i | -7.6 | 1.2 | i | i | i | i
CC(c1ccco1)N(C(=O)CSc1ccc(Br)cc1)c1ccccn1 (stereo not drawn) | i | i | -9.77* | -15.2 | -6.43* | -8.9* | i | 37.0%* | 37.5%*
Cc1ccc(C)c(OCCC(=O)OCC(=O)Nc2cccc(S(=O)(=O)N3CCCC3)c2)c1 | i | i | i | -10.9 | -0.54 | i | nt | nt | nt
CCOC(=O)C1=C(O)/C(=C/c2cc(OC)c(O)c(OC)c2)SC1=Nc1ccc(OC)cc1 | i | i | i | -1.1 | -1.65 | -9.88* | i | i | i
CCOC(=O)C1(CCCc2ccccc2)CCN(C(=O)Cc2nonc2C)CC1 | i | i | i | -3.1 | 0.39 | i | i | i | i
CCC(Oc1ccccc1)C(=O)OCC(=O)N(CC)c1c(N)n(Cc2ccccc2)c(=O)[nH]c1=O (stereo not drawn) | i | i | i | -17.6 | 0.12 | i | nt | nt | nt
Cc1ccc(NC(=O)Cn2c(=O)n(Cc3ccco3)c(=O)c3ccccc32)c(C)c1 | i | i | i | -4.6 | -1.02 | i | nt | nt | nt
C/C(=N\Nc1ccc(Cl)c(C(=O)O)c1)c1ccc[nH]1 | i | i | i | -7.9 | -1.34 | i | nt | nt | nt
CS(=O)(=O)Nc1cccc(C2=NN(S(=O)(=O)c3ccc(F)cc3)C(c3cccs3)C2)c1 (stereo not drawn) | i | i | i | -14.8 | -2.21 | i | nt | nt | nt
Cc1ccccc1N1CCN(C2CCCN(C(=O)c3csc(C(C)C)n3)C2)CC1 (stereo not drawn) | i | i | i | -14.7 | -0.58 | i | i | i | i
Cc1cc(C)c(S(=O)(=O)N2CCN=C2c2ccccc2)c(C)c1 | i | i | i | -10.0 | -0.86 | i | nt | nt | nt
COc1cccc(C(=O)N2c3ccccc3Sc3ccccc32)c1 | i | i | i | -8.2 | -0.83 | -10.5* | 58.0%* | i | 47.5%*
CCN1CCN(CCCNC(=O)c2ccc3c(c2)NC(=O)/C(=C\c2cccc(C)c2)S3)CC1 | i | i | i | -33.2 | -4.08 | i | nt | nt | nt
c1ccc(Cc2noc(CN3CCN(C4CCc5ccccc5C4)CC3)n2)cc1 (stereo not drawn) | i | i | i | -13.1 | -0.05 | i | i | i | i
O=C(OC(C(=O)Nc1cc(Cl)cc(Cl)c1)c1ccccc1)C1=COCCO1 (stereo not drawn) | i | i | i | -8.0 | -1.52 | i | nt | nt | nt
O=C(NCCCN1CCN(c2ccc(F)cc2)CC1)NC12CC3CC(CC(C3)C1)C2 | i | i | i | -16.2 | -1.75 | i | nt | nt | nt

Assay outcomes from PubChem BioAssay.
